Laboratory results reported in ChEMBL document CHEMBL1154850, “Dragonamide E, a modified linear lipopeptide from Lyngbya majuscula with antileishmanial activity” (J Nat Prod, 2010).
Square brackets hold non-standard residues; d marks the D form. Peptide text beside a SMILES is read from it. * marks the point of attachment. NMeF = CN[C@@H](Cc1ccccc1)C(=O)O; NMeV = CN[C@H](C(=O)O)C(C)C; X1 = C#CCCCC[C@H](C)C(=O)*; X2 = C#CCCC/C=C(\C)C(=O)*

How the values were obtained:
Assay type in all cases: functional, organism-based
Trypanosoma cruzi = assay: Antiparasitic activity against Trypanosoma cruzi Tulahuen C4 infected african green monkey Vero cells expressing beta-galctosidase after 5 days; conditions: 120 h
Method in brief: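 Parasite is a transgenic β-galactosidase-expressing Trypanosoma cruzi, Tulahuen strain clone C4; assay run as in earlier work.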

Leishmania donovani = assay: Antileishmanial activity against Leishmania donovani LD-1S/MHOM/SD/00-1S amastigotes after 72 hrs by PicoGreen fluorescence assay
Method in brief: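 Axenic amastigotes of WHO reference strain LD-1S/MHOM/SD/00-strain 1S; assay run as in earlier work.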

Plasmodium falciparum = assay: Antimalarial activity against chloroquine-resistant Plasmodium falciparum Indochina W2 infected human erythrocytes assessed as uptake of PicoGreen after 48 hrs; conditions: Indochina W2, 48 h

`CC1CS(=O)(=O)CCN1/N=C/c1ccc([N+](=O)[O-])o1` (centres undefined) [NIFURTIMOX] gave an IC50 (Trypanosoma cruzi) of 13.5 µM.
With `C#CCCC/C=C(\C)C(=O)N(C)[C@H](C(=O)N(C)[C@H](C(=O)N(C)[C@H](C(=O)N(C)[C@@H](Cc1ccccc1)C(N)=O)C(C)C)C(C)C)C(C)C` [DRAGONAMIDE E] (X2-[NMeV][NMeV][NMeV][NMeF]-NH2) the IC50 (Leishmania donovani) was 5.1 µM, the IC50 (Plasmodium falciparum) was > 10 µM and the IC50 (Trypanosoma cruzi) was > 10 µM.
In the case of `C#CCCCC[C@H](C)C(=O)N(C)[C@H](C(=O)N(C)[C@H](C(=O)N(C)[C@H](C(=O)N(C)[C@H](C(N)=O)C(C)C)C(C)C)C(C)C)C(C)C` [DRAGONAMIDE B] (X1-[NMeV][NMeV][NMeV][NMeV]-NH2), the IC50 (Leishmania donovani) is reported as > 10 µM, the IC50 (Plasmodium falciparum) is reported as > 10 µM and the IC50 (Trypanosoma cruzi) is reported as > 10 µM.
With `C[C@@H]1[C@H](O)[C@@H](C)/C=C/C=C/C=C/C=C/C=C/C=C/C=C/[C@H](O[C@@H]2O[C@H](C)[C@@H](O)[C@H](N)[C@@H]2O)C[C@@H]2O[C@](O)(C[C@@H](O)C[C@@H](O)[C@H](O)CC[C@@H](O)C[C@@H](O)CC(=O)O[C@H]1C)C[C@H](O)[C@H]2C(=O)O` [AMPHOTERICIN B] the IC50 (Leishmania donovani) was 0.1 µM.
In the case of `C#CCCCC[C@H](C)C(=O)N(C)[C@H](C(=O)N(C)[C@H](C(=O)N(C)[C@H](C(=O)N(C)[C@@H](Cc1ccccc1)C(N)=O)C(C)C)C(C)C)C(C)C` [DRAGONAMIDE A] (X1-[NMeV][NMeV][NMeV][NMeF]-NH2), the IC50 (Leishmania donovani) is reported as 6.5 µM, the IC50 (Plasmodium falciparum) is reported as > 10 µM and the IC50 (Trypanosoma cruzi) is reported as > 10 µM.
With `C/C(=C\C=C\C[C@H](C)C(Cl)(Cl)Cl)C(=O)N[C@H](c1nccs1)C(C)C` [HERBAMIDE B] the IC50 (Leishmania donovani) was 5.9 µM, the IC50 (Plasmodium falciparum) was > 10 µM and the IC50 (Trypanosoma cruzi) was > 10 µM.
